Data as given in ChEMBL document CHEMBL1138555, “N-acylated and N,N'-diacylated imidazolidine-2-thione derivatives and N,N'-diacylated tetrahydropyrimidine-2(1H)-thione analogues: synthesis and antiproliferative activity” (Eur J Med Chem, 2009).

What was measured:
NCI-H460 = assay: Growth inhibition of human NCI-H460 cells after 48 hrs by sulforhodamine B assay; type: functional; details: NCI-H460, 48 h
How it was run: (§1)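 NCI screen panel. Five 10-fold concentrations from 10^-4 to 10^-8 M. Exposure for the last 48 h of a 72 h incubation. Growth estimated by sulforhodamine B protein assay. GI50 is the concentration giving 50% growth inhibition. Where that level was not reached or was exceeded, the value is given as above or below the highest or lowest concentration tested.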

SN12C = assay: Growth inhibition of human SN12C cells after 48 hrs by sulforhodamine B assay; type: functional
How it was run: (§2)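 NCI in vitro panel screen. Compounds tested at five 10-fold dilutions, 10^-4 to 10^-8 M. Cells in 96-well plates were exposed for the last 48 h of a 72 h incubation. Viability/growth was read by sulforhodamine B protein assay. GI50 is the concentration giving 50% growth inhibition. Values beyond the tested range are reported as greater or less than the maximum or minimum concentration.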

DU-145 = assay: Growth inhibition of human DU145 cells after 48 hrs by sulforhodamine B assay; type: functional; details: DU-145, 48 h; how it was run: as §1
SNB-19 = assay: Growth inhibition of human SNB19 cells after 48 hrs by sulforhodamine B assay; type: functional; details: SNB-19, 48 h; how it was run: as §2
[1] = Growth inhibition of human […] cells after 48 hrs by sulforhodamine B assay; type: functional; how it was run: as §1
EKVX = assay: Growth inhibition of human EKVX cells after 48 hrs by sulforhodamine B assay; type: functional; how it was run: as §1
UO-31 = assay: Growth inhibition of human UO31 cells after 48 hrs by sulforhodamine B assay; type: functional; details: UO-31, 48 h; how it was run: as §2
BT-549 = assay: Growth inhibition of human BT549 cells after 48 hrs by sulforhodamine B assay; type: functional; details: BT-549, 48 h; how it was run: as §1
SR = assay: Growth inhibition of human SR cells after 48 hrs by sulforhodamine B assay; type: functional; how it was run: as §2
OVCAR-8 = assay: Growth inhibition of human OVCAR8 cells after 48 hrs by sulforhodamine B assay; type: functional; details: OVCAR-8, 48 h; how it was run: as §1
SW-620 = assay: Growth inhibition of human SW620 cells after 48 hrs by sulforhodamine B assay; type: functional; details: SW-620, 48 h; how it was run: as §2
IGROV-1 = assay: Growth inhibition of human IGROV1 cells after 48 hrs by sulforhodamine B assay; type: functional; details: IGROV-1, 48 h; how it was run: as §1
U-251 = assay: Growth inhibition of human U251 cells after 48 hrs by sulforhodamine B assay; type: functional; details: U-251, 48 h; how it was run: as §2
KM12 = assay: Growth inhibition of human KM12 cells after 48 hrs by sulforhodamine B assay; type: functional; details: KM12, 48 h; how it was run: as §1
UACC-62 = assay: Growth inhibition of human UACC62 cells after 48 hrs by sulforhodamine B assay; type: functional; details: UACC-62, 48 h; how it was run: as §2
CAKI-1 = assay: Growth inhibition of human Caki1 cells after 48 hrs by sulforhodamine B assay; type: functional; details: CAKI-1, 48 h; how it was run: as §1
SK-MEL-2 = assay: Growth inhibition of human SK-MEL-2 cells after 48 hrs by sulforhodamine B assay; type: functional; details: SK-MEL-2, 48 h; how it was run: as §1
HT-29 = assay: Growth inhibition of human HT-29 cells after 48 hrs by sulforhodamine B assay; type: functional; details: HT-29, 48 h; how it was run: as §1
NCI-H322M = assay: Growth inhibition of human NCI-H322M cells after 48 hrs by sulforhodamine B assay; type: functional; how it was run: as §1
SK-OV-3 = assay: Growth inhibition of human SKOV3 cells after 48 hrs by sulforhodamine B assay; type: functional; details: SK-OV-3, 48 h; how it was run: as §1
Malme-3M = assay: Growth inhibition of human MALME-3M cells after 48 hrs by sulforhodamine B assay; type: functional; how it was run: as §1
MDA-MB-231 = assay: Growth inhibition of human MDA-MB-231 cells after 48 hrs by sulforhodamine B assay; type: functional; details: MDA-MB-231, 48 h; how it was run: as §1
SK-MEL-5 = assay: Growth inhibition of human SK-MEL-5 cells after 48 hrs by sulforhodamine B assay; type: functional; details: SK-MEL-5, 48 h; how it was run: as §1
HCT-15 = assay: Growth inhibition of human HCT15 cells after 48 hrs by sulforhodamine B assay; type: functional; details: HCT-15, 48 h; how it was run: as §1
K562 = assay: Growth inhibition of human K562 cells after 48 hrs by sulforhodamine B assay; type: functional; details: K562, 48 h; how it was run: as §1
RXF 393 = assay: Growth inhibition of human RXF393 cells after 48 hrs by sulforhodamine B assay; type: functional; details: RXF 393, 48 h; how it was run: as §1
A549 = assay: Growth inhibition of human A549 cells after 48 hrs by sulforhodamine B assay; type: functional; details: A549, 48 h; how it was run: as §1
SF-295 = assay: Growth inhibition of human SF295 cells after 48 hrs by sulforhodamine B assay; type: functional; details: SF-295, 48 h; how it was run: as §1
ACHN = assay: Growth inhibition of human ACHN cells after 48 hrs by sulforhodamine B assay; type: functional; how it was run: as §1
MT4 = assay: Antiproliferative activity against human MT4 cells assessed as reduction of growth by MTT assay; type: functional, cell-based
How it was run: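 MT-4 lymphoblastoid T cells (ATCC) in RPMI 1640 with 10% FCS, penicillin/streptomycin, checked for mycoplasma. 1 × 10⁴ mock-infected cells per well with serial dilutions from a 100 mM DMSO stock. Incubated 4 days at 37 °C, viable cells counted by MTT. IC50 versus untreated controls by linear regression. Mean of three separate experiments.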

786-0 = assay: Growth inhibition of human 786-0 cells after 48 hrs by sulforhodamine B assay; type: functional; details: 786-0, 48 h; how it was run: as §1
MDA-MB-435 = assay: Growth inhibition of human MDA-MB-435 cells after 48 hrs by sulforhodamine B assay; type: functional; details: MDA-MB-435, 48 h; how it was run: as §1
UACC-257 = assay: Growth inhibition of human UACC257 cells after 48 hrs by sulforhodamine B assay; type: functional; details: UACC-257, 48 h; how it was run: as §2
M14 = assay: Growth inhibition of human M14 cells after 48 hrs by sulforhodamine B assay; type: functional; details: M14, 48 h; how it was run: as §1
COLO 205 = assay: Growth inhibition of human COLO205 cells after 48 hrs by sulforhodamine B assay; type: functional; details: COLO 205, 48 h; how it was run: as §1
TK-10 = assay: Growth inhibition of human TK10 cells after 48 hrs by sulforhodamine B assay; type: functional; details: TK-10, 48 h; how it was run: as §2
HOP-92 = assay: Growth inhibition of human HOP92 cells after 48 hrs by sulforhodamine B assay; type: functional; details: HOP-92, 48 h; how it was run: as §1
OVCAR-3 = assay: Growth inhibition of human OVCAR-3 cells after 48 hrs by sulforhodamine B assay; type: functional; details: OVCAR-3, 48 h; how it was run: as §1
HCT-116 = assay: Growth inhibition of human HCT116 cells after 48 hrs by sulforhodamine B assay; type: functional; details: HCT-116, 48 h; how it was run: as §1
HOP-62 = assay: Growth inhibition of human HOP62 cells after 48 hrs by sulforhodamine B assay; type: functional; details: HOP-62, 48 h; how it was run: as §1
MOLT-4 = assay: Growth inhibition of human MOLT4 cells after 48 hrs by sulforhodamine B assay; type: functional; details: MOLT-4, 48 h; how it was run: as §1
NCI/ADR-RES = assay: Growth inhibition of human NCI/ADR-RES cells after 48 hrs by sulforhodamine B assay; type: functional; how it was run: as §1
PC-3 = assay: Growth inhibition of human PC3 cells after 48 hrs by sulforhodamine B assay; type: functional; details: PC-3, 48 h; how it was run: as §1
HL-60(TB) = assay: Growth inhibition of human HL-60(TB) cells after 48 hrs by sulforhodamine B assay; type: functional; details: HL-60, 48 h
How it was run: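 NCI 60-cell-line screen protocol: cells exposed to compound at five 10-fold dilutions from 10^-4 to 10^-8 M for the last 48 h of a 72 h incubation. Sulforhodamine B protein assay estimated viability/growth. GI50 (50% growth inhibition) derived; where not reached or exceeded, reported as greater or less than the highest or lowest concentration tested.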

LOX IMVI = assay: Growth inhibition of human LOXIMVI cells after 48 hrs by sulforhodamine B assay; type: functional; how it was run: as §1
OVCAR-4 = assay: Growth inhibition of human OVCAR4 cells after 48 hrs by sulforhodamine B assay; type: functional; details: OVCAR-4, 48 h; how it was run: as §1
SNB-75 = assay: Growth inhibition of human SNB75 cells after 48 hrs by sulforhodamine B assay; type: functional; details: SNB-75, 48 h; how it was run: as §2
NCI-H23 = assay: Growth inhibition of human NCI-H23 cells after 48 hrs by sulforhodamine B assay; type: functional; details: NCI-H23, 48 h; how it was run: as §1
SK-MEL-28 = assay: Growth inhibition of human SK-MEL-28 cells after 48 hrs by sulforhodamine B assay; type: functional; details: SK-MEL-28, 48 h; how it was run: as §1

SMILES: O=C(C(=CN1CCN(C(=O)c2ccco2)C1=S)C(=O)c1ccccc1)c1ccccc1
- GI50 (NCI-H460): 2.4 µM
- GI50 (SN12C): 6.1 µM
- GI50 (DU-145): 12.4 µM
- GI50 (SNB-19): 29.2 µM
- GI50 [1]: 8.4 µM
- GI50 (EKVX): 8.1 µM
- GI50 (UO-31): 8.7 µM
- GI50 (BT-549): 10 µM
- GI50 (SR): 1.3 µM
- GI50 (OVCAR-8): 16.2 µM
- GI50 (SW-620): 8.7 µM
- GI50 (IGROV-1): 5.6 µM
- GI50 (U-251): 2.7 µM
- GI50 (KM12): 2.3 µM
- GI50 (UACC-62): 6.9 µM
- GI50 (CAKI-1): 7 µM
- GI50 (SK-MEL-2): 12.1 µM
- GI50 (HT-29): 16.9 µM
- GI50 (NCI-H322M): 2.2 µM
- GI50 (SK-OV-3): 41.8 µM
- GI50 (Malme-3M): 3.1 µM
- GI50 (MDA-MB-231): 7.4 µM
- GI50 (SK-MEL-5): 10.9 µM
- GI50 (HCT-15): 2.6 µM
- GI50 (K562): 3.2 µM
- GI50 (RXF 393): 5.8 µM
- GI50 (A549): 11.3 µM
- GI50 (SF-295): 11.1 µM
- GI50 (ACHN): 5.8 µM
- IC50 (MT4): 7 µM
- GI50 (786-0): 8.2 µM
- GI50 (MDA-MB-435): 7.2 µM
- GI50 (UACC-257): 11.7 µM
- GI50 (M14): 7 µM
- GI50 (COLO 205): 20 µM
- GI50 (TK-10): 6.9 µM
- GI50 (HOP-92): 27 µM
- GI50 (OVCAR-3): 7.3 µM
- GI50 (HCT-116): 7.9 µM
- GI50 (HOP-62): 15.9 µM
- GI50 (MOLT-4): 15.2 µM
- GI50 (NCI/ADR-RES): 9.2 µM
- GI50 (PC-3): 23.6 µM
- GI50 (HL-60(TB)): 9.9 µM
- GI50 (LOX IMVI): 1.2 µM
- GI50 (OVCAR-4): 16.1 µM
- GI50 (SNB-75): 27.4 µM
- GI50 (NCI-H23): 7 µM
- GI50 (SK-MEL-28): 17.8 µM
